From ChEMBL document CHEMBL4138319, “Discovery, Synthesis, Pharmacological Profiling, and Biological Characterization of Brintonamides A-E, Novel Dual Protease and GPCR Modulators from a Marine Cyanobacterium” (J Med Chem, 2018)
Activity calls are given as the source filed them. The calls are words filed in the database; no cut-off is given here. Square brackets hold non-standard residues; d marks the D form. Peptide text beside a SMILES is read from it. * marks the point of attachment. X1 = CC[C@H](C)[C@@H](OC(=O)/C=C/c1ccccc1)C(=O)*; dNMeF = CN[C@H](Cc1ccccc1)C(=O)O; NMeL = CN[C@@H](CC(C)C)C(=O)O

Columns and labels:
Kallikrein-7 [1] = molecular target: T1, Kallikrein-7 (Homo sapiens, UniProt P49862); test: Inhibition of recombinant human kallikrein 7 assessed as decrease in cleavage of desmoglein-2 at 10 uM after 30 mins or 2 hrs by silver staining based SDS-PAGE analysis
T1 sequence (P49862 30-253 limits assumed): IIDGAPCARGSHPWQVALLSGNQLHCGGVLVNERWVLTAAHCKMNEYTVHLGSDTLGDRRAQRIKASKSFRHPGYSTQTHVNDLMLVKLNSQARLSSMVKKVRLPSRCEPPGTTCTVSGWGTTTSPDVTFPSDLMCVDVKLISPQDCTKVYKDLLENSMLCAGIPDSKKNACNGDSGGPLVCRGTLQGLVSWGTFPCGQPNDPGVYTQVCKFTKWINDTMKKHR

Kallikrein-7 [2] = molecular target: T1, Kallikrein-7; test: Mixed type inhibition of kallikrein 7 (unknown origin) using fluorescently labeled peptide substrate by fluorescence assay based Michaelis-Menten kinetic plot analysis
MDA-MB-231 [3] = test: Antiproliferative activity against siCCR10 knockdown human MDA-MB-231 cells after 48 hrs by MTT assay; type: functional
Procedure, shortened: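 MDA-MB-231 cells are incubated with 50 nM CCR10 siRNA, which gives 60% knockdown confirmed by RT-qPCR. Proliferation is compared with negative-control siRNA, mean ± SD, n = 3.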

MDA-MB-231 [4] = test: Antimigratory activity against human MDA-MB-231 cells at 10 uM after 48 hrs by transwell migration assay relative to control; type: functional
Kallikrein-7 [5] = molecular target: T1, Kallikrein-7; test: Inhibition of kallikrein 7 (unknown origin) using fluorescently labeled peptide substrate by fluorescence assay
Procedure, shortened: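 KLK7 follow-up: 10-dose titrations, 3-fold serial dilution from 100 μM, in duplicate, with gabexate mesylate as positive control. Fluorescence from the labeled peptide substrate is monitored over time, and the initial linear slope (signal/min) is used to derive IC50.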

[6] = molecular target: T2, Atypical chemokine receptor 3 (Homo sapiens, UniProt P25106); test: Agonist activity at human CXCR7 expressed in CHOK1 cells assessed as induction of beta-arrestin recruitment at 10 uM by chemiluminescence method; type: functional, cell-based
T2 sequence (P25106 whole entry): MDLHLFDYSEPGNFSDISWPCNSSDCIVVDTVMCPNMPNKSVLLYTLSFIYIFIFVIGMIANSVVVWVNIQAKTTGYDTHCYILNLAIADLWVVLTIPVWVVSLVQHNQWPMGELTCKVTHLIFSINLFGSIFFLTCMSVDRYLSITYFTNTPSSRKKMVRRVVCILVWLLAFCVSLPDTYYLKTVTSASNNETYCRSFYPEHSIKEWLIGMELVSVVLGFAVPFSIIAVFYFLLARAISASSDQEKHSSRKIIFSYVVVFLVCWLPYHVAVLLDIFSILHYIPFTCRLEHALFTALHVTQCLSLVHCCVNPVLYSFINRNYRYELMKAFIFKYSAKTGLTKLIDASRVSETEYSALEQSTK

Oxytocin receptor = molecular target: T3, Oxytocin receptor (Homo sapiens, UniProt P30559); test: Antagonist activity at human OXTR expressed in CHOK1 cells assessed as oxytocin-induced beta-arrestin recruitment pre-incubated for 30 mins before oxytocin stimulation for 90 or 180 mins by chemiluminescence method; type: functional, cell-based
T3 sequence (P30559 whole entry): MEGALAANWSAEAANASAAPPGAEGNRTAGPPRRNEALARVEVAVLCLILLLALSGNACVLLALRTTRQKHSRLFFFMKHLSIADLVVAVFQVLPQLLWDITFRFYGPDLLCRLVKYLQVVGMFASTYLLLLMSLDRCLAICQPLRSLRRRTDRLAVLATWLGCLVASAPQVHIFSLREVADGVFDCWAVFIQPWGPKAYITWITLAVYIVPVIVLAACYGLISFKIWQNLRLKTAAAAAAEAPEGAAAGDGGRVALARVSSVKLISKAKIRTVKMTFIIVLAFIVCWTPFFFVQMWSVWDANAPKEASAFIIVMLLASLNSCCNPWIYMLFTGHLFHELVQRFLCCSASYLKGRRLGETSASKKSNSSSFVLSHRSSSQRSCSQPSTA
Procedure, shortened: (§1)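 PathHunter β-arrestin complementation assay, antagonist mode. Cells co-express ProLink-tagged GPCR and enzyme-acceptor-tagged β-arrestin and are pre-incubated with sample for 30 min at 37 °C or room temperature. Dose-response: 10 points, 3-fold dilutions from 20 μM, in duplicate.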

[7] = molecular target: T2, Atypical chemokine receptor 3; test: Agonist activity at human CXCR7 expressed in CHOK1 cells assessed as induction of beta-arrestin recruitment by chemiluminescence method; type: functional, cell-based
Procedure, shortened: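 PathHunter β-arrestin enzyme-fragment complementation assay in cells stably co-expressing ProLink-tagged GPCR and enzyme-acceptor-tagged β-arrestin. Sample is added to cells and incubated 90 or 180 min at 37 °C or room temperature, with 1% final vehicle. Detection reagent is added for 1 h at room temperature and chemiluminescence is read. % activity is taken relative to vehicle and maximal control ligand. Dose-response: 10 points, 3-fold dilutions from 20 μM, in duplicate.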

[8] = molecular target: T4, C-C chemokine receptor type 10 (Homo sapiens) (UniProt P46092); test: Antagonist activity at human CCR10 expressed in human U2OS cells assessed as inhibition of CCL27-induced beta-arrestin recruitment at 10 uM pre-incubated for 30 mins before CCL27 stimulation for 90 or 180 mins by chemiluminescence method; type: functional, cell-based; design: scale not given: the % may be the effect or the level left
T4 sequence (whole entry): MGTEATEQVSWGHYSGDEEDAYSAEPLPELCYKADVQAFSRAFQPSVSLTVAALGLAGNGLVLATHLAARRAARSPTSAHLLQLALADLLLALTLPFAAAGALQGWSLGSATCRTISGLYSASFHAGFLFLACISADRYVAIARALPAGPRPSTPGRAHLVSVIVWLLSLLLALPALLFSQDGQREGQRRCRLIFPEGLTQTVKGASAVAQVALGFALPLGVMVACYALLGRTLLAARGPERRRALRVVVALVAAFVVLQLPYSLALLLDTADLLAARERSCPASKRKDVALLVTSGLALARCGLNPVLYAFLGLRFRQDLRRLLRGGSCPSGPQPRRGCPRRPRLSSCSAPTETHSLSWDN

[9] = molecular target: T2, Atypical chemokine receptor 3; test: Agonist activity at human CXCR7 expressed in CHOK1 cells assessed as induction of beta-arrestin recruitment at 20 uM by chemiluminescence method; type: functional, cell-based
Kallikrein-7 [10] = molecular target: T1, Kallikrein-7; test: Inhibition of recombinant human kallikrein 7 assessed as decrease in cleavage of E-cadherin at 10 uM after 30 mins or 2 hrs by silver staining based SDS-PAGE analysis
[11] = molecular target: T5, Oxytocin receptor (Homo sapiens) (UniProt P30559); test: Antagonist activity at human OXTR expressed in CHOK1 cells assessed as oxytocin-induced beta-arrestin recruitment at 10 uM pre-incubated for 30 mins before oxytocin stimulation for 90 or 180 mins by chemiluminescence method; type: functional, cell-based; design: scale not given: the % may be the effect or the level left
T5 sequence (whole entry): T3 sequence (P30559 whole entry)

Caspase-14 = molecular target: T6, Caspase-14 (Homo sapiens, UniProt P31944); test: Inhibition of human caspase 14 using Ac-WEHD-AMC fluorogenic peptide as substrate by fluorescence assay
T6 sequence (P31944 whole entry): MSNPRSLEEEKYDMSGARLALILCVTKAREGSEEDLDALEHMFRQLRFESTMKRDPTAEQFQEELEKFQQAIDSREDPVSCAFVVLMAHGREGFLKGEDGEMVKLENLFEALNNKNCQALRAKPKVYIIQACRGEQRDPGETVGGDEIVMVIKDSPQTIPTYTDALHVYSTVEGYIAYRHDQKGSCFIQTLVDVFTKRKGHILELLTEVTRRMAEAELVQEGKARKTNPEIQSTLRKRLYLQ
Procedure, shortened: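 Activity followed as a time course of rising fluorescence from a fluorescently labelled peptide substrate. The initial linear slope (signal/min) was used.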

Substance-K receptor = molecular target: T7, Substance-K receptor (Homo sapiens, UniProt P21452); test: Antagonist activity at human TACR2 expressed in CHOK1 cells assessed as substance P-induced beta-arrestin recruitment pre-incubated for 30 mins before substance P stimulation for 90 or 180 mins by chemiluminescence method; type: functional, cell-based; procedure, shortened: as §1
T7 sequence (P21452 whole entry): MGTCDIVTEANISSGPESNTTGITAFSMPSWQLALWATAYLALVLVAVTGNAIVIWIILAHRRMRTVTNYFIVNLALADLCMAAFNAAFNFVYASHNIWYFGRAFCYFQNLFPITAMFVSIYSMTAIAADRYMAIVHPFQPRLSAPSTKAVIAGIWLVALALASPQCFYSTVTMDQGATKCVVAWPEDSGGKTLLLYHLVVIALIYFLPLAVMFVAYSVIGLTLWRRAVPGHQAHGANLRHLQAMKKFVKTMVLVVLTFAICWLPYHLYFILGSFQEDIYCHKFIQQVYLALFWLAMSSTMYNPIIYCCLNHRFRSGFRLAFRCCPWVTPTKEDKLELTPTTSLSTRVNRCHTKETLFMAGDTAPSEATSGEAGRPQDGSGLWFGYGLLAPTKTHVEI

In the case of `CC[C@H](C)[C@@H](OC(=O)/C=C/c1ccccc1)C(=O)N1CCC[C@H]1C(=O)NCC(=O)N(C)[C@@H](CC(C)C)C(=O)N[C@@H](C)C(=O)N(C)[C@H](Cc1ccccc1)C(=O)N1CCC[C@H]1C(=O)OC` (X1-PG[NMeL]A[dNMeF]P-OMe), the inhibition (Kallikrein-7 [1]) is reported as “Active”, the inhibition (Kallikrein-7 [2]) is reported as “Active” and the Activity (MDA-MB-231 [3]) is reported as 10%. The Activity (MDA-MB-231 [4]) was 60%, the inhibition (Kallikrein-7 [5]) was “Active” and the Activity [6] was 86%. For the same compound, the IC50 (Oxytocin receptor) was 6.78 µM, the EC50 [7] was 3.97 µM and the Activity [8] was 98%. For the same compound, the Activity [9] was 91%, the inhibition (Kallikrein-7 [10]) was “Active” and the Activity [11] was 76%. It also gave an IC50 (Caspase-14) of 10.1 µM and an IC50 (Substance-K receptor) of 1790 nM.
